According to ChEMBL document CHEMBL5226372, “Tuaimenals B-H, Merosesquiterpenes from the Irish Deep-Sea Soft Coral Duva florida with Bioactivity against Cervical Cancer Cell Lines” (J Nat Prod, 2023):
Active and inactive are the calls of the source. No cut-off for these calls is given here.

Tests used:
Staphylococcus aureus = assay: Antibacterial activity against Staphylococcus aureus; format: functional, organism-based
Enterobacter sp. = assay: Antibacterial activity against Enterobacter sp.; format: functional, organism-based
Acinetobacter baumannii = assay: Antibacterial activity against Acinetobacter baumannii; format: functional, organism-based
[1] = Selectivity ratio of EC50 for antiproliferative activity against HPV-positive human Ca-Ski cells to EC50 for antiproliferative activity against HPV-negative human C-33-A cells; format: functional
Method in brief: (§1)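 CaSki cells (RPMI 1640) and C33A cells (DMEM), passage <10, kept at 37 °C in 5% CO2. Cells were seeded at 1000–3000 per well to reach 50% confluency, then treated 48 h with serial dilutions from 200 to 2 μM in DMSO (N = 3). WST-1 was read after 2 h at 450/600 nm. Absorbances were normalized and EC50 came from nonlinear regression.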

Human orthopneumovirus = assay: Antiviral activity against human respiratory syncytial virus; format: functional, organism-based
C-33-A [2] = assay: Antiproliferative activity against HPV-negative human C-33-A cells assessed as inhibition of cell growth incubated for 48 hrs by WST-1 assay; format: functional, cell-based; method in brief: as §1
Ca-Ski [3] = assay: Antiproliferative activity against HPV-positive human Ca-Ski cells assessed as inhibition of cell growth incubated for 48 hrs by WST-1 assay; format: functional, cell-based
Method in brief: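 CaSki cells were grown in RPMI 1640 with 10% FBS, kept below passage 10, at 37 °C and 5% CO2. They were seeded at 1000–3000 cells/well (about 50% confluence) and treated with 12 serial dilutions from 200 to 2 μM in DMSO (N = 3), with DMSO and 50 μM etoposide controls. After 48 h, 2 h WST-1 was read at 450/600 nm, normalized, and fitted by nonlinear regression.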

Klebsiella pneumoniae = assay: Antibacterial activity against Klebsiella pneumoniae; format: functional, organism-based
Pseudomonas aeruginosa = assay: Antibacterial activity against Pseudomonas aeruginosa; format: functional, organism-based
[4] = test system: Mycobacterium tuberculosis; assay: Antibacterial activity against Mycobacterium tuberculosis; format: functional, organism-based
Enterococcus faecium = assay: Antibacterial activity against Enterococcus faecium; format: functional, organism-based
Candida = assay: Antifungal activity against Candida; format: functional, organism-based
C-33-A [5] = assay: Antiproliferative activity against HPV-negative human C-33-A cells assessed as inhibition of cell growth at 50 uM incubated for 48 hrs by WST-1 assay; format: functional, cell-based
Method in brief: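 C33A cells in DMEM, seeded at 1000–3000 per well and exposed to 50 μM etoposide as the positive control alongside a DMSO negative control (N = 3). Proliferation was read by WST-1 after 48 h treatment plus 2 h reagent incubation, at 450/600 nm. End-point absorbances were normalized.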

Ca-Ski [6] = assay: Antiproliferative activity against HPV-positive human Ca-Ski cells assessed as inhibition of cell growth at 50 uM incubated for 48 hrs by WST-1 assay; format: functional, cell-based

SMILES | Activity (Staphylococcus aureus) | Activity (Enterobacter sp.) | Activity (Acinetobacter baumannii) | Ratio EC50 [1] | Activity (Human orthopneumovirus) | EC50 (C-33-A [2]) | EC50 (Ca-Ski [3]) | Activity (Klebsiella pneumoniae) | Activity (Pseudomonas aeruginosa) | Activity [4] | Activity (Enterococcus faecium) | Activity (Candida) | Activity (C-33-A [5]) | Activity (Ca-Ski [6])
COc1cc(C)c(O)c2c1C=CC(C)(CC/C=C(\C)CCCC(C)(C)OC(C)=O)O2 (stereo not drawn) | inactive | inactive | inactive | 500 | inactive | 0.04 µM | 20 µM | inactive | inactive | inactive | inactive | inactive |  | 
COc1cc([C@@H]2c3cc4c(cc3[C@@H](O[C@@H]3O[C@@H]5CO[C@@H](C)O[C@H]5[C@H](O)[C@H]3O)[C@H]3COC(=O)[C@H]23)OCO4)cc(OC)c1O |  |  |  |  |  |  |  |  |  |  |  |  | Active | Active
CC(C)=CCC/C(C)=C/CCC1(C)C=Cc2c(C=O)c(O)c(C)c(O)c2O1 (stereo not drawn) | inactive | inactive | inactive |  | inactive | 58 µM | 46 µM | inactive | inactive | inactive | inactive | inactive |  | 
COc1cc(C)c(O)c2c1C=CC(C)(CC/C=C(\C)CCCC(C)(C)O)O2 (stereo not drawn) | inactive | inactive | inactive |  | inactive | 38 µM | 41 µM | inactive | inactive | inactive | inactive | inactive |  | 
CC(C)=CCC/C(C)=C/CC/C(C)=C/Cc1c(O)c(O)c(C)c(O)c1C=O | inactive | inactive | inactive |  | inactive | 14 µM | 23 µM | inactive | inactive | inactive | inactive | inactive |  | 
CC(=O)Oc1cc(C)c(O)c2c1C=CC(C)(CC/C=C(\C)CCC=C(C)C)O2 (stereo not drawn) | inactive | inactive | inactive |  | inactive | 14 µM | 25 µM | inactive | inactive | inactive | inactive | inactive |  | 
